Test results reported in ChEMBL document CHEMBL5620421, “2,6-Disubstituted 7-(naphthalen-2-ylmethyl)-7H-purines as a new class of potent antitubercular agents inhibiting DprE1” (Eur J Med Chem, 2023).

Assays:
Type in all cases: functional
Settings in all cases: time 14-21 day
[1] = tested on: Mycobacterium tuberculosis; experiment: (§1) Antimycobacterial activity against isoniazid/ethambutol/rifampin/streptomycin/amikacin/gentamicin/clofazimine/ofloxacin resistant MDR/XDR clinical isolate Mycobacterium tuberculosis 9449/2007 assessed as inhibition of mycobacterial growth measured after 14 to 21 days of incubation by Sulas semisynthetic medium based assay
In short: (§2)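 Clinical MDR/XDR M. tuberculosis isolates were tested by the Sula's semisynthetic medium micromethod. Compounds in DMSO at 1000 to 0.5 μmol/L, in twofold-type steps. Incubation at 37 °C, read at 14 and 21 days. MIC99 is the lowest concentration inhibiting >99% of growth. Drug resistance or susceptibility of each isolate is to amikacin, clofazimine, gentamicin, ofloxacin, streptomycin and the others listed.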

[2] = tested on: Mycobacterium tuberculosis; experiment: as §1, with “7357/1998” for “9449/2007”; in short: as §2
[3] = tested on: Mycobacterium tuberculosis; experiment: as §1, with “PRAHA 131” for “9449/2007”; in short: as §2
[4] = tested on: Mycobacterium tuberculosis; experiment: as §1, with “8666/2010” for “9449/2007”; in short: as §2
[5] = tested on: Mycobacterium tuberculosis; experiment: as §1, with “PRAHA 4” for “9449/2007”; in short: as §2
[6] = tested on: Mycobacterium tuberculosis; experiment: as §1, with “234/2005” for “9449/2007”; in short: as §2
[7] = tested on: Mycobacterium tuberculosis; experiment: as §1, with “PRAHA 1” for “9449/2007”; in short: as §2

Compound | MIC99 [1] [µM] | MIC99 [2] [µM] | MIC99 [3] [µM] | MIC99 [4] [µM] | MIC99 [5] [µM] | MIC99 [6] [µM] | MIC99 [7] [µM]
CN[C@@H]1[C@H](O[C@H]2[C@H](O[C@H]3[C@H](O)[C@@H](O)[C@H](N=C(N)N)[C@@H](O)[C@@H]3N=C(N)N)O[C@@H](C)[C@]2(O)C=O)O[C@@H](CO)[C@H](O)[C@H]1O [STREPTOMYCIN] | > 32 | > 32 | > 32 | > 32 | > 32 |  | 
NCC[C@H](O)C(=O)N[C@@H]1C[C@H](N)[C@@H](O[C@H]2O[C@H](CN)[C@@H](O)[C@H](O)[C@H]2O)[C@H](O)[C@H]1O[C@H]1O[C@H](CO)[C@@H](O)[C@H](N)[C@H]1O [AMIKACIN] |  |  | > 32 |  |  |  | 
CC1COc2c(N3CCN(C)CC3)c(F)cc3c(=O)c(C(=O)O)cn1c23 (stereo not given) [OFLOXACIN] |  |  |  |  | > 16 |  | 
GENTAMICIN |  |  | > 8 |  |  |  | 
CO[C@H]1/C=C/O[C@@]2(C)Oc3c(C)c(O)c4c(O)c(c(/C=N/N5CCN(C)CC5)c(O)c4c3C2=O)NC(=O)/C(C)=C\C=C\[C@H](C)[C@H](O)[C@@H](C)[C@@H](O)[C@@H](C)[C@H](OC(C)=O)[C@@H]1C [RIFAMPIN] | > 8 | > 8 | > 8 | > 8 | > 8 | > 8 | > 8
